Bioassay records as filed in PubChem BioAssay.
Bfl-1 A1 inh = inhibitors of the anti-apoptotic protein A1, read as caspase activation; caspase activation, % (test concentration not listed); actives 0.066% (n = 330,000); MEF A1-2A-BIM cells, Caspase-Glo 3/7 luminescence, 3 h; percent of clofoctol response, vehicle zero;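 active = over half of replicate activation scores above 10%, or exactly half above 10 with the replicate mean above 10; inconclusive = replicate mean below 10 yet half the replicates above 10; inactive = over half of replicates below 10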
UPR CHOP act = activators of apoptotic arm of unfolded protein response (CHOP); CHO-CHOP luciferase reporter, UPR activation, luminescence; percent of tunicamycin response over DMSO baseline; activation, % at 10 µM; actives 0.34% (n = 330,000);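 active = at 10 µM dose, activation of 40% or more, normalized to positive control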
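Test system: CHO CHOP reporter cells. Input: 500 CHO-CHOP cells per well. Medium: F12 with 10% FBS. Technique: luciferase luminescence. Measure: percent activation relative to tunicamycin control. Dosing: 10 µM compound, 0.5% DMSO. Timing: 16-18 h cell attachment, then 6 h compound exposure, 37 °C.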
CHOP inhibitor = inhibitors of CHOP induction in ER stress response; CHO-K1 CHOP-promoter luciferase, tunicamycin-induced, 15-18 h; inhibition, % at 10 µM; actives 3.8% (n = 220,000); AID 2732;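 active = compounds that reduced the stress-induced luciferase reporter signal by more than about 70% of percent inhibition, limit read from the data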
XBP1 UPR activ = adaptive UPR (XBP1) activation | CHO-XBP1 luciferase reporter, IRE1-XBP1 UPR activation, luminescence; percent of tunicamycin response, DMSO as zero | activation, % at 20 µM | actives 0.33% (n = 330,000);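 active = versus positive control, 20 µM dose yields 30% or more activation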
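Assay system: CHO-XBP1 luciferase reporter cells; Schedule: 6 h treatment, 37 °C; Detection: glow luminescence from Steady-Glo reagent; Benchmarks: high control tunicamycin 10 µg/mL final, low control DMSO vehicle only.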
Of the large screens only hits and unclear results are named; the others gave an inactive call; ! = a repeat was not active. The full list was thinned out, with hits kept by preference.

CCCCc1ccc(-n2c(Cc3cccs3)n[nH]c2=S)cc1	CHOP inhibitor 76.5
Cc1ccc(S(=O)(=O)N2CCCCC2)cc1NC(=O)CSc1ccc2c(c1)OCCO2	none
Cc1ccc(CCNC(=O)CN2C(=O)COc3ccc(S(=O)(=O)N4CCOCC4)cc32)cc1	none (no result: CHOP inhibitor)
O=C(NCSC1=NCCS1)c1ccccc1	none
Cc1ccc(N(CC(=O)NC2CCCCC2)S(=O)(=O)c2c(C)noc2C)cc1	none (no result: CHOP inhibitor)
CN(CC(=O)NCc1ccccn1)S(=O)(=O)c1ccc(Cl)cc1	none
COc1ccc(C(=O)/C=C/C(=O)N(CC(=O)NC2CCCCC2)Cc2ccccc2)c(O)c1	CHOP inhibitor 108 (no result: Bfl-1 A1 inh, UPR CHOP act, XBP1 UPR activ)
Clc1ccc2[nH]c3c(c2c1)CCc1cn[nH]c1-3	CHOP inhibitor 87
Cc1ccc(-c2nc(NCc3ccco3)n(C(=O)c3ccco3)n2)cc1	none
Cc1nnsc1SC(C)C(=O)O (stereo not drawn)	none
COC(=O)Cc1cc(=O)oc2cc(O)ccc12	none
COc1ccc2c(c1)c(=O)oc1cc3occ(C(C)(C)C)c3cc12	CHOP inhibitor 87
COc1ccc(CCNC(=O)c2cc(-c3cc(Cl)cc(Cl)c3)oc2C)cc1	CHOP inhibitor 70
Cc1c(C#N)c(N)nc2c3c(sc12)NC(=O)CC3c1ccc(Cl)cc1 (stereo not drawn)	CHOP inhibitor 101
OC(COc1ccccc1)Cn1c2ccccc2c2ccccc21 (stereo not drawn)	CHOP inhibitor 89
CCCCOC(=O)CSc1nnc(-c2ccc(Cl)cc2Cl)o1	CHOP inhibitor 71
O=C(c1c(F)c(F)c(F)c(F)c1F)N1CCN(c2cccc(C(F)(F)F)c2)CC1	CHOP inhibitor 82
COc1cccc(NC(=O)CN2C(=O)C(=O)N(C3CCCC3)C2=O)c1	none (no result: CHOP inhibitor)
COC(=O)c1sccc1NC(=O)c1cc(-c2cc(C)ccc2C)nc2ccccc12	CHOP inhibitor 93
Cc1nc2ccccc2c(=O)n1-c1cccc(NC(=O)c2cccs2)c1	none (no result: CHOP inhibitor)
CCOC(=O)c1sc(NC(=O)c2cc(-c3ccc(C)cc3)nc3ccccc23)c(C#N)c1C	none
CCOC(=O)Cc1csc(NC(=O)CSc2nnc(-c3ccc(C)cc3)o2)n1	CHOP inhibitor 78
CC(C)(O)C#Cc1ccc([C@@H]2C[C@H]3CN(c4ccccc4)C(=O)[C@]34CCCN24)s1	CHOP inhibitor 95
Cc1ccc(NC(=O)C(OC(=O)c2ccc(NC(N)=O)cc2)c2ccccc2)cc1Cl (stereo not drawn)	CHOP inhibitor 91
O=C(NCCc1ccccc1)C(=O)NCC1OCCN1S(=O)(=O)c1ccc(Br)cc1 (stereo not drawn)	none (no result: CHOP inhibitor)
COc1cc2c(cc1OC)[C@@H](Cc1ccc(OCCC#N)cc1)N(C)CC2	none (no result: CHOP inhibitor)
COc1ccc(NC(=S)NN2CCN(C)CC2)cc1OC	none
N#C/C(=C/c1ccccc1)C(=O)OCC(=O)Nc1ccccc1[N+](=O)[O-]	none (no result: CHOP inhibitor)
N/C(=N\c1nc2ccccc2o1)NC(=O)c1ccccc1	CHOP inhibitor 85
COc1cc(OC)cc(C(=O)Nc2ccc(Nc3ccccc3)cc2)c1	none (no result: CHOP inhibitor)
COc1ccc(CNC(=O)c2c(C)oc3c2C(=O)c2ccccc2C3=O)cc1	none
O=C1CCCc2c1[nH]c1ccccc21	none
O=C(Nc1cc(C(F)(F)F)ccc1N1CCOCC1)c1cccc(F)c1	CHOP inhibitor 76
CC(C)[C@H](NC(=O)c1ccccc1)C(=O)OCC(=O)/C=C1/N(C)c2ccccc2C1(C)C	CHOP inhibitor 70
CCOC(=O)C1CCN(CC(O)COc2ccc(C(C)(C)CC)cc2)CC1 (stereo not drawn)	CHOP inhibitor 93
CCc1ccc2[nH]c3nc(SCCN4CCOCC4)nnc3c2c1	none (no result: CHOP inhibitor)
COc1ccc(Cl)cc1Nc1nc(NCCO)nc(N2CCCC2)n1	CHOP inhibitor 74
COCCCNC(=O)c1c(N)n(-c2ccc3c(c2)OCO3)c2nc3ccccc3nc12	none (no result: CHOP inhibitor)
N#CC1=C(SCC(=O)NC2CC2)NC(=O)C(C#N)C12CCCCC2 (stereo not drawn)	none
Cc1ccc2nc(-c3ccc(NC(=O)CN(c4ccccc4C)S(C)(=O)=O)cc3)sc2c1	CHOP inhibitor 70
COc1ccc(-c2sc(Nc3ccccc3)n[n+]2-c2ccc(F)cc2)c(C)c1C	none (no result: CHOP inhibitor)
CCSc1nnc(NC(=O)CSc2nc(CC)nc3c2c(=O)n(C)c(=O)n3C)s1	CHOP inhibitor 82
COC(=O)C1=C(C)N=c2s/c(=C3\C(=O)Nc4ccccc43)c(=O)n2C1c1ccccc1 (stereo not drawn)	CHOP inhibitor 79 (no result: Bfl-1 A1 inh)
Cn1cc(SCC(=O)Nc2nc3ccccc3s2)c2ccccc21	CHOP inhibitor 71
COc1cccc(NC(=O)C2CCC(CNC(=O)[C@@H]3Cc4ccccc4CN3)CC2)c1 (stereo partly drawn)	none (no result: CHOP inhibitor)
Cc1cc(C)cc(-n2nnnc2SCC(=O)Nc2nc(-c3ccc(F)cc3)cs2)c1	CHOP inhibitor 89
COc1ccccc1N=Cc1c(C)c(C#N)c2[nH]c3ccccc3n2c1=O	CHOP inhibitor 84.3
CCN(CC)c1ccc(N=Cc2c(C)[nH]c3ccccc23)cc1	CHOP inhibitor 97
COc1ccccc1CNCc1cc(=O)oc2c(C)c(C)ccc12	none (no result: CHOP inhibitor)
CC1CCc2c(sc(NC(=O)CSc3nnc(-c4ccccc4)o3)c2C#N)C1 (stereo not drawn)	CHOP inhibitor 74
Cc1ccc(C(=O)CC(=O)c2ccccc2C)c(O)c1	none (no result: CHOP inhibitor)
COc1ccc(-c2nc(SC)n(C(=O)c3ccco3)n2)cc1	CHOP inhibitor 72
Cn1c(C(C#N)C(=O)c2ccco2)nc2ccccc21 (stereo not drawn)	none
CCOC(=O)c1ccccc1NC(=O)CSc1nc(N)cc(N)n1	none
c1cnc2c(c1)ccc1cccnc12	CHOP inhibitor 74!
c1ccc2c(c1)OCC(c1nnc3sc(-c4ccc5c(c4)OCO5)nn13)O2 (stereo not drawn)	CHOP inhibitor 85.6
COc1cc(NS(=O)(=O)c2ccc(C)cc2)c2ncccc2c1	UPR CHOP act 111 (no result: CHOP inhibitor)
N#C/C(=C\Nc1ccc2c(c1)OCCO2)c1nc2ccccc2[nH]1	CHOP inhibitor 74
Cn1c(C(=O)N2CCN(c3cccc(C(F)(F)F)c3)CC2)cc2sccc21	CHOP inhibitor 72
CC(C)OC(=O)C(C(=O)C(F)(F)F)c1cc(NS(=O)(=O)c2ccc3ccccc3c2)c2ccccc2c1O (stereo not drawn)	CHOP inhibitor 92
Cc1ccc(S(=O)(=O)CC(CN2CCOCC2)N2CCOCC2)cc1 (stereo not drawn)	none
COc1cccc(C(=O)Oc2ccccc2/C=C\C(=O)c2cc3ccccc3o2)c1	none (no result: Bfl-1 A1 inh, UPR CHOP act, XBP1 UPR activ)
CC(C)(C)C1CCC2(CC1)C(C#N)=C(SCC(=O)NC1CCCCC1)NC(=O)C2C#N (stereo not drawn)	CHOP inhibitor 81
